Our source for the Activity values is ChEMBL document CHEMBL1151954, “Photinides A-F, cytotoxic benzofuranone-derived gamma-lactones from the plant endophytic fungus Pestalotiopsis photiniae” (2009).

Activity calls are given as the source filed them. The calls are words filed in the database; no cut-off is given here.

The subject of experiment [1] is HeLa. As to the kind of experiment: Cytotoxicity against human HeLa cells at 10 ug/ml after 4 hrs by MTT assay. Format: functional, cell-based. Summed up:
(§1)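 MTT assay in 96-well plates, 10^4 cells per well, attached overnight. Cells were exposed to compound diluted in medium from 10 mg/mL DMSO stocks (vehicle control 0.2% DMSO) at 37 °C, 5% CO2, for 4 h, then changed to fresh DMEM. MTT (0.5 mg/mL) was added for 3 h at 37 °C in the dark. Formazan was dissolved in DMSO and read at 540 nm; results given as inhibitory rate.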
Background: Formazan colour is commonly taken as a measure of viable cells.

Experiment [2] concerns MDA-MB-231. Description: Cytotoxicity against human MDA-MB-231 cells at 10 ug/ml after 4 hrs by MTT assay. The experiment is classed as functional. Summed up:
as §1

On to `COc1cccc2c1C(=O)[C@]1(O2)O[C@@]1(CO)[C@@H]1OC(=O)C[C@H]1C`, for which the result in experiment [1] was inactive. This molecule also showed an Activity in experiment [2] of 24.6%.

Consider `COc1cccc2c1C(=O)[C@@]1(O2)O[C@]1(CO)[C@@H]1OC(=O)C[C@H]1C`, for which, in experiment [1], the result was inactive. The outcome in experiment [2] was Active.

On to `COc1cccc2c1C(=O)/C(=C(\CO)[C@@H]1OC(=O)C[C@H]1C)O2` [PHOTINIDE A], for which the result in experiment [1] was inactive. For the same molecule, the Activity in experiment [2] came out at 24.4%.

On to `COc1cccc2c1C(=O)/C(=C(/CO)[C@@H]1OC(=O)C[C@H]1C)O2` [PHOTINIDE B], for which the outcome in experiment [1] was inactive. In addition, the Activity in experiment [2] turned out to be 24.2%.

Regarding `C[C@@H]1CC(=O)O[C@H]1/C(CO)=C1\Oc2cccc(O)c2C1=O` [PHOTINIDE C], the outcome in experiment [1] was inactive. The molecule further came in with an Activity in experiment [2] of 23.1%.

Turning to `C[C@@H]1CC(=O)O[C@H]1/C(CO)=C1/Oc2cccc(O)c2C1=O` [PHOTINIDE D], the result in experiment [1] was inactive. The same molecule registered an Activity in experiment [2] of 24.4%.
